Values after ≈ are worked out from the molar mass of the structure shown. Active and inactive are the calls of the source. The calls are words filed in the database; no cut-off is given here.
Assays:
[1] = Oral bioavailability in female CD-1 mouse at 11 mg/kg measured after 12 hrs by LC-MS/MS analysis; format: ADME, organism-based; settings: in vivo
Summary of the method: (§1)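 Female CD-1 mice (n = 3/group) received one bolus of 11 mg/kg (actual dose; 10 mg/kg intended) IV or PO. Plasma was sampled at six time points over 12 h, and brain homogenate was taken at the 12 h end point. […] Mean ± SD.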

[2] = Half-life in female CD-1 mouse at 11 mg/kg, iv measured after 12 hrs by LC-MS/MS analysis; format: ADME, organism-based; settings: in vivo; summary of the method: as §1
[3] = Protein binding in CD-1 mouse plasma incubated for 4 hrs by equilibrium dialysis based LC-MS/MS analysis; format: ADME, cell-free; settings: mouse, 4 h
[4] = AUCinfinity in female CD-1 mouse at 11 mg/kg, po measured after 12 hrs by LC-MS/MS analysis; format: ADME, organism-based; settings: in vivo; summary of the method: as §1
[5] = Toxicity in female CD-1 mouse infected with Naegleria fowleri Nf69 (ATCC 30215) trophozoites assessed as adverse effect at 50 mg/kg, ip pre-infected for 48 hrs from day 0 followed by single bolus compound administration from day 2 to day 6 and measured on day 14 post-infection; format: organism-based; settings: in vivo, 312 h, time 13 day
[6] = AUCinfinity in female CD-1 mouse at 11 mg/kg, iv measured after 12 hrs by LC-MS/MS analysis; format: ADME, organism-based; settings: in vivo; summary of the method: as §1
[7] = Drug concentration in female CD-1 mouse plasma at 11 mg/kg, po measured after 0.5 hrs by LC-MS/MS analysis; format: ADME, organism-based; summary of the method: as §1
[8] = Half-life in female CD-1 mouse at 11 mg/kg, po measured after 12 hrs by LC-MS/MS analysis; format: ADME, organism-based; settings: in vivo; summary of the method: as §1
[9] = Ratio of drug concentration in female CD-1 mouse brain to plasma at 44 mg/kg, ip measured after 4 hrs by LC-MS/MS analysis; format: ADME, organism-based
Summary of the method: (§2)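 Female CD-1 mice (n = 3/group) received one intraperitoneal bolus of 44 mg/kg (actual dose; 50 mg/kg intended). Plasma was sampled at 2 and 4 h and brain homogenate at 4 h. Brain-to-plasma ratio = brain over plasma concentration at 4 h. Mean ± SD.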

[10] = Drug concentration in female CD-1 mouse brain at 11 mg/kg, iv measured after 12 hrs by LC-MS/MS analysis; format: ADME, organism-based; settings: read-out: Ct; summary of the method: as §1
Naegleria fowleri [11] = test: Anti-ameobic activity against Naegleria fowleri Nf69 (ATCC 30215) trophozoites assessed as inhibition of amoeba growth incubated for 48 hrs by CellTiter-Glo assay; format: functional, organism-based; settings: Naegleria fowleri, Nf69 (ATCC 30215), 48 h
Summary of the method: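 Axenic Nf69 trophozoites were seeded at 1 × 10^4 cells/mL in Nelson's complete medium with 10% heat-inactivated FBS. Compound was added at 20 to 0.375 μM (lower ranges for very potent compounds), with vehicle controls, for 48 h at 37 °C and 5% CO2. CellTiter-Glo luminescence gave % growth inhibition versus controls, and triplicate means were fitted to dose–response curves for EC50.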

Naegleria fowleri [12] = test: Anti-ameobic activity against Naegleria fowleri TY (ATCC 30107) trophozoites assessed as inhibition of amoeba growth incubated for 48 hrs by CellTiter-Glo assay; format: functional, organism-based
Summary of the method: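 TY strain (ATCC 30107) trophozoites, seeded at 1 × 10^4 cells/mL, were exposed 48 h (37 °C, 5% CO2) to vehicle or compound, with concentrations initially 20 to 0.375 μM. CellTiter-Glo luminescence gave % growth inhibition versus controls. EC50 was fit from triplicate runs (n = 3, ± SEM).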

[13] = Drug concentration in female CD-1 mouse plasma at 11 mg/kg, iv measured after 4 hrs by LC-MS/MS analysis; format: ADME, organism-based; summary of the method: as §1
[14] = Volume of distribution in female CD-1 mouse at 11 mg/kg, iv measured after 12 hrs by LC-MS/MS analysis; format: ADME, organism-based; settings: in vivo; summary of the method: as §1
[15] = Drug concentration in female CD-1 mouse plasma at 11 mg/kg, iv measured after 12 hrs by LC-MS/MS analysis; format: ADME, organism-based; summary of the method: as §1
[16] = Drug concentration in female CD-1 mouse plasma at 11 mg/kg, iv measured after 2 hrs by LC-MS/MS analysis; format: ADME, organism-based; summary of the method: as §1
[17] = Drug concentration in female CD-1 mouse brain at 11 mg/kg, po measured after 12 hrs by LC-MS/MS analysis; format: ADME, organism-based; settings: read-out: Ct; summary of the method: as §1
[18] = Drug concentration in female CD-1 mouse brain at 44 mg/kg, ip measured after 4 hrs by LC-MS/MS analysis; format: ADME, organism-based; settings: read-out: Ct; summary of the method: as §2
[19] = Drug concentration in female CD-1 mouse plasma at 11 mg/kg, po measured after 12 hrs by LC-MS/MS analysis; format: ADME, organism-based; summary of the method: as §1
[20] = Drug concentration in female CD-1 mouse plasma at 11 mg/kg, po measured after 4 hrs by LC-MS/MS analysis; format: ADME, organism-based; summary of the method: as §1
[21] = Drug concentration in female CD-1 mouse plasma at 11 mg/kg, iv measured after 8 hrs by LC-MS/MS analysis; format: ADME, organism-based; summary of the method: as §1
Naegleria fowleri [22] = test: Anti-ameobic activity against Naegleria fowleri Nf69 (ATCC 30215) trophozoites infected in female CD-1 mouse model assessed as median survival day at 11 mg/kg, ip pre-infected for 48 hrs from day 0 followed by twice daily compound administration from day 2 to day 6 and measured on day 14 post-infection (reference value: 5.4 day ); format: functional; settings: time 13 day
Summary of the method: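 Female CD-1 mice (n = 6/group) were infected intranasally with Nf69 trophozoites on day 0. After a 48 h establishment period, they received IP dosing at 11 mg/kg twice daily for 5 days. Infected controls received vehicle only. The study lasted 14 days, with Kaplan–Meier survival, and the brains of survivors were cultured for viable amoeba.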

SH-SY5Y = test: Cytotoxicity against human SH-SY5Y cells assessed as reduction in cell viability incubated for 72 hrs by CellTiter-Glo assay; format: toxicity, cell-based; settings: sh-sy5y, 72 h
Summary of the method: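 SH-SY5Y cells at 2000 per well attached overnight at 37 °C. Compound from 20 mM DMSO stocks was added in triplicate as a dose series starting at 20 μM, with doxorubicin as positive control.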

[23] = Drug concentration in CD-1 mouse brain infected with Naegleria fowleri Nf69 (ATCC 30215) trophozoites assessed as adverse effect at 50 mg/kg, ip pre-infected for 48 hrs from day 0 followed by single bolus compound administration from day 2 to day 6 and measured on day 14 post-infection; format: ADME, organism-based; settings: time 13 day, read-out: Ct
[24] = Metabolic stability in human liver microsomes assessed as half-life; format: ADME, Microsome
[25] = Drug concentration in female CD-1 mouse plasma at 11 mg/kg, po measured after 2 hrs by LC-MS/MS analysis; format: ADME, organism-based; summary of the method: as §1
[26] = Drug concentration in female CD-1 mouse plasma at 44 mg/kg, ip measured after 2 hrs by LC-MS/MS analysis; format: ADME, organism-based; summary of the method: as §2
[27] = Drug concentration in female CD-1 mouse plasma at 11 mg/kg, iv measured after 0.5 hrs by LC-MS/MS analysis; format: ADME, organism-based; summary of the method: as §1
[28] = Kinetic solubility of compound at pH 7.4 incubated for 24 hrs by HPLC analysis; format: physicochemical; settings: buffer, pH 7.4, read-out: Kinetic_solubility
Naegleria fowleri [29] = test: Anti-ameobic activity against Naegleria fowleri Nf69 (ATCC 30215) trophozoites infected in female CD-1 mouse model assessed as reduction in infection at 11 mg/kg, ip pre-infected for 48 hrs from day 0 followed by twice daily compound administration from day 2 to day 6 and […]; format: functional, organism-based; settings: time 6.0 day
[30] = Metabolic stability in CD-1 mouse liver microsomes assessed as half-life incubated for 60 mins by LC-MS/MS analysis; format: ADME, Microsome; settings: 1 h
Summary of the method: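 Half-life measured in CD-1 mouse liver microsomes with NADPH over a 60 min exposure.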

[31] = Selectivity index, ratio of CC50 for cytotoxicity against human SH-SY5Y cells to EC50 for anti-amoebic activity against Naegleria fowleri Nf69 (ATCC 30215) assessed as inhibition of amoeba growth; format: toxicity, cell-based; settings: SH-SY5Y cells, read-out: Ratio CC50/EC50
[32] = Drug concentration in female CD-1 mouse plasma at 11 mg/kg, po measured after 8 hrs by LC-MS/MS analysis; format: ADME, organism-based; summary of the method: as §1

SMILES: COc1cc2nc3n(c(=O)c2cc1Cl)CC[C@H]1[C@H]3CCCN1CC1COC1
- F [1]: 38%
- t1/2 [2]: 1 h
- PPB [3]: 74%
- AUC [4]: 1920 ng·h/mL
- Activity [5]: Non-Toxic
- AUC [6]: 5010 ng·h/mL
- concentration at 0.5 h [7]: 469 ng/mL
- t1/2 [8]: 1.1 h
- BPR [9]: 4.7
- concentration at 12 h [10]: 13.3 ng/g
- EC50 (Naegleria fowleri [11]): 12 nM
- EC50 (Naegleria fowleri [12]): 14 nM
- concentration at 4 h [13]: 281 ng/mL
- Vd [14]: 3.7 L/kg
- concentration at 12 h [15]: 2.6 ng/mL
- concentration at 2 h [16]: 882 ng/mL
- concentration at 12 h [17]: 10.4 ng/g
- concentration at 4 h [18]: 9090 ng/g
- concentration at 12 h [19]: 2 ng/mL
- concentration at 4 h [20]: 254 ng/mL
- concentration at 8 h [21]: 18.1 ng/mL
- MSD (Naegleria fowleri [22]): 6.1 days
- CC50 (SH-SY5Y): 2300 nM
- concentration at 312 h [23]: ~20 µM
- t1/2 [24]: 1.54 h
- concentration at 2 h [25]: 459 ng/mL
- concentration at 2 h [26]: 3850 ng/mL
- concentration at 0.5 h [27]: 2110 ng/mL
- solubility kinetic at 24 h [28]: 23.9 µM (≈ 9.32 µg/mL)
- Activity (Naegleria fowleri [29]): inactive
- t1/2 [30]: 0.803 h
- selectivity ratio [31]: 192
- concentration at 8 h [32]: 21.1 ng/mL

— ChEMBL document CHEMBL5608261, “Pharmacophore Establishment and Optimization of Saturated 1,6-Naphthyridine-Fused Quinazolinones that Inhibit Meningoencephalitis-Causing Naegleria fowleri” (J Med Chem, 2024)
